Experimental data reported in ChEMBL document CHEMBL3102806, “1,2,4-Triazole/oxime hybrids as new strategy for nitric oxide donors: Synthesis, anti-inflammatory, ulceroginicity and antiproliferative activities” (Eur J Med Chem, 2014).

tested on: not listed separately; assay: Induction of nitric oxide release in phosphate buffer at 10^-4 M at pH 7.4 after 1 hr by Griess colorimetric method in presence of N-acetylcysteine; assay type: physicochemical; conditions: pH 7.4, 1 h, 100 µM; call rule not given here
In short: (§1)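 Final drug concentration 10^-4 M, added from DMF into 1:1 50 mM phosphate buffer (pH 7.4)/MeOH containing 5 × 10^-4 M N-acetylcysteine, at 37 °C. Nitrite read with Griess reagent after 10 min at room temperature, absorbance at 546 nm. Calibration with sodium nitrite standards (10–80 nmol/ml). Reported as mol NO per mol, n = 4 reaction mixtures.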

Row | SMILES | Activity
1 | C=CCn1c(SCC(=O)Nc2ccc(/C(C)=N/O)cc2)nnc1-c1ccccc1 | 0.15 mol/mol
2 | C=CCn1c(SCC(=O)Nc2ccc(/C(C)=N/O)cc2)nnc1-c1ccc(OC)cc1 | 0.15 mol/mol
3 | CCn1c(SCC(=O)Nc2ccc(/C(C)=N/O)cc2)nnc1-c1ccc(OC)cc1 | 0.16 mol/mol
4 | CCn1c(SCC(=O)Nc2ccc(/C(C)=N/O)cc2)nnc1-c1ccc(OC)c(OC)c1 | 0.15 mol/mol
5 | COc1ccc(-c2nnc(SCC(=O)Nc3ccc(/C(C)=N/O)cc3)n2-c2ccccc2)cc1 | 0.13 mol/mol

tested on: not listed separately; assay: Induction of nitric oxide release in phosphate buffer at 10^-4 M at pH 7.4 after 2 hrs by Griess colorimetric method in presence of N-acetylcysteine; assay type: physicochemical; conditions: pH 7.4, 2 h, 100 µM; in short: as §1

Row | SMILES | Activity
6 | C=CCn1c(SCC(=O)Nc2ccc(/C(C)=N/O)cc2)nnc1-c1ccccc1 | 0.2 mol/mol
7 | C=CCn1c(SCC(=O)Nc2ccc(/C(C)=N/O)cc2)nnc1-c1ccc(OC)cc1 | 0.17 mol/mol
8 | CCn1c(SCC(=O)Nc2ccc(/C(C)=N/O)cc2)nnc1-c1ccc(OC)cc1 | 0.2 mol/mol
9 | CCn1c(SCC(=O)Nc2ccc(/C(C)=N/O)cc2)nnc1-c1ccc(OC)c(OC)c1 | 0.19 mol/mol
10 | COc1ccc(-c2nnc(SCC(=O)Nc3ccc(/C(C)=N/O)cc3)n2-c2ccccc2)cc1 | 0.17 mol/mol

tested on: not listed separately; assay: Induction of nitric oxide release in phosphate buffer at 10^-4 M at pH 7.4 after 3 hrs by Griess colorimetric method in presence of N-acetylcysteine; assay type: physicochemical; conditions: pH 7.4, 3 h, 100 µM; in short: as §1

Row | SMILES | Activity
11 | C=CCn1c(SCC(=O)Nc2ccc(/C(C)=N/O)cc2)nnc1-c1ccccc1 | 0.22 mol/mol
12 | C=CCn1c(SCC(=O)Nc2ccc(/C(C)=N/O)cc2)nnc1-c1ccc(OC)cc1 | 0.23 mol/mol
13 | CCn1c(SCC(=O)Nc2ccc(/C(C)=N/O)cc2)nnc1-c1ccc(OC)cc1 | 0.24 mol/mol
14 | CCn1c(SCC(=O)Nc2ccc(/C(C)=N/O)cc2)nnc1-c1ccc(OC)c(OC)c1 | 0.25 mol/mol
15 | COc1ccc(-c2nnc(SCC(=O)Nc3ccc(/C(C)=N/O)cc3)n2-c2ccccc2)cc1 | 0.24 mol/mol

tested on: not listed separately; assay: Induction of nitric oxide release in phosphate buffer at 10^-4 M at pH 7.4 after 4 hrs by Griess colorimetric method in presence of N-acetylcysteine; assay type: physicochemical; conditions: pH 7.4, 4 h, 100 µM; in short: as §1

Row | SMILES | Activity
16 | C=CCn1c(SCC(=O)Nc2ccc(/C(C)=N/O)cc2)nnc1-c1ccccc1 | 0.24 mol/mol
17 | C=CCn1c(SCC(=O)Nc2ccc(/C(C)=N/O)cc2)nnc1-c1ccc(OC)cc1 | 0.32 mol/mol
18 | CCn1c(SCC(=O)Nc2ccc(/C(C)=N/O)cc2)nnc1-c1ccc(OC)cc1 | 0.29 mol/mol
19 | CCn1c(SCC(=O)Nc2ccc(/C(C)=N/O)cc2)nnc1-c1ccc(OC)c(OC)c1 | 0.43 mol/mol
20 | COc1ccc(-c2nnc(SCC(=O)Nc3ccc(/C(C)=N/O)cc3)n2-c2ccccc2)cc1 | 0.29 mol/mol

tested on: not listed separately; assay: Induction of nitric oxide release in phosphate buffer at 10^-4 M at pH 7.4 after 5 hrs by Griess colorimetric method in presence of N-acetylcysteine; assay type: physicochemical; conditions: pH 7.4, 5 h, 100 µM; in short: as §1

Row | SMILES | Activity
21 | C=CCn1c(SCC(=O)Nc2ccc(/C(C)=N/O)cc2)nnc1-c1ccccc1 | 0.16 mol/mol
22 | C=CCn1c(SCC(=O)Nc2ccc(/C(C)=N/O)cc2)nnc1-c1ccc(OC)cc1 | 0.23 mol/mol
23 | CCn1c(SCC(=O)Nc2ccc(/C(C)=N/O)cc2)nnc1-c1ccc(OC)cc1 | 0.24 mol/mol
24 | CCn1c(SCC(=O)Nc2ccc(/C(C)=N/O)cc2)nnc1-c1ccc(OC)c(OC)c1 | 0.36 mol/mol
25 | COc1ccc(-c2nnc(SCC(=O)Nc3ccc(/C(C)=N/O)cc3)n2-c2ccccc2)cc1 | 0.24 mol/mol

tested on: not listed separately; assay: Induction of nitric oxide release in phosphate buffer at 10^-4 M at pH 7.4 after 6 hrs by Griess colorimetric method in presence of N-acetylcysteine; assay type: physicochemical; conditions: pH 7.4, 6 h, 100 µM; in short: as §1

Row | SMILES | Activity
26 | C=CCn1c(SCC(=O)Nc2ccc(/C(C)=N/O)cc2)nnc1-c1ccccc1 | 0.15 mol/mol
27 | C=CCn1c(SCC(=O)Nc2ccc(/C(C)=N/O)cc2)nnc1-c1ccc(OC)cc1 | 0.16 mol/mol
28 | CCn1c(SCC(=O)Nc2ccc(/C(C)=N/O)cc2)nnc1-c1ccc(OC)cc1 | 0.23 mol/mol
29 | CCn1c(SCC(=O)Nc2ccc(/C(C)=N/O)cc2)nnc1-c1ccc(OC)c(OC)c1 | 0.32 mol/mol
30 | COc1ccc(-c2nnc(SCC(=O)Nc3ccc(/C(C)=N/O)cc3)n2-c2ccccc2)cc1 | 0.23 mol/mol

tested on: not listed separately; assay: Induction of nitric oxide release in HCl buffer at 10^-4 M at pH 1 after 1 hr by Griess colorimetric method in presence of N-acetylcysteine; assay type: physicochemical; conditions: pH 1, 1 h, 100 µM
In short: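 Same Griess nitrite procedure at 10^-4 M final drug with N-acetylcysteine at 37 °C, but with 0.1 N HCl (pH 1) in place of the pH 7.4 phosphate buffer. Absorbance at 546 nm against a sodium nitrite calibration curve.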

Row | SMILES | Activity
31 | C=CCn1c(SCC(=O)Nc2ccc(/C(C)=N/O)cc2)nnc1-c1ccccc1 | Not Active
32 | C=CCn1c(SCC(=O)Nc2ccc(/C(C)=N/O)cc2)nnc1-c1ccc(OC)cc1 | Not Active
33 | CCn1c(SCC(=O)Nc2ccc(/C(C)=N/O)cc2)nnc1-c1ccc(OC)cc1 | Not Active
34 | CCn1c(SCC(=O)Nc2ccc(/C(C)=N/O)cc2)nnc1-c1ccc(OC)c(OC)c1 | Not Active
35 | COc1ccc(-c2nnc(SCC(=O)Nc3ccc(/C(C)=N/O)cc3)n2-c2ccccc2)cc1 | Not Active

tested on: Rattus norvegicus; assay: Antiinflammatory activity in albino rat assessed as inhibition of carrageenan-induced paw edema at 0.28 mmol/kg, po administered 30 mins prior to carrageenan-challenge measured after 1 hr relative to control; assay type: functional; conditions: not given
In short: (§2)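 Male albino rats in groups of four were fasted 24 h with water allowed. Dosing was oral at 0.28 mmol/kg, suspended in 0.5% w/v CMC; controls got CMC alone. After 30 min, 0.1 ml of 1% carrageenan in saline went subplantar into the right hind paw and saline into the left. Paw thickness was read by caliper before and at 1–5 h. % inhibition = [(VR−VL)control−(VR−VL)treated]/(VR−VL)control ×100. Mean ± SEM, n = 4, one-way ANOVA vs control.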

Row | SMILES | inhibition in vivo at 280 µmol/kg
36 | C=CCn1c(SCC(=O)Nc2ccc(/C(C)=N/O)cc2)nnc1-c1ccccc1 | 61%
37 | C=CCn1c(SCC(=O)Nc2ccc(/C(C)=N/O)cc2)nnc1-c1ccc(OC)cc1 | 54%
38 | CCn1c(SCC(=O)Nc2ccc(/C(C)=N/O)cc2)nnc1-c1ccc(OC)cc1 | 54%
39 | CCn1c(SCC(=O)Nc2ccc(/C(C)=N/O)cc2)nnc1-c1ccc(OC)c(OC)c1 | 53%
40 | COc1ccc(-c2nnc(SCC(=O)Nc3ccc(/C(C)=N/O)cc3)n2-c2ccccc2)cc1 | 45%

tested on: Rattus norvegicus; assay: Antiinflammatory activity in albino rat assessed as inhibition of carrageenan-induced paw edema at 0.28 mmol/kg, po administered 30 mins prior to carrageenan-challenge measured after 2 hrs relative to control; assay type: functional; conditions: not given; in short: as §2

Row | SMILES | inhibition in vivo at 280 µmol/kg
41 | C=CCn1c(SCC(=O)Nc2ccc(/C(C)=N/O)cc2)nnc1-c1ccccc1 | 63%
42 | C=CCn1c(SCC(=O)Nc2ccc(/C(C)=N/O)cc2)nnc1-c1ccc(OC)cc1 | 59%
43 | CCn1c(SCC(=O)Nc2ccc(/C(C)=N/O)cc2)nnc1-c1ccc(OC)cc1 | 58%
44 | CCn1c(SCC(=O)Nc2ccc(/C(C)=N/O)cc2)nnc1-c1ccc(OC)c(OC)c1 | 65%
45 | COc1ccc(-c2nnc(SCC(=O)Nc3ccc(/C(C)=N/O)cc3)n2-c2ccccc2)cc1 | 56%

tested on: Rattus norvegicus; assay: Antiinflammatory activity in albino rat assessed as inhibition of carrageenan-induced paw edema at 0.28 mmol/kg, po administered 30 mins prior to carrageenan-challenge measured after 3 hrs relative to control; assay type: functional; conditions: not given; in short: as §2

Row | SMILES | inhibition in vivo at 280 µmol/kg
46 | C=CCn1c(SCC(=O)Nc2ccc(/C(C)=N/O)cc2)nnc1-c1ccccc1 | 73%
47 | C=CCn1c(SCC(=O)Nc2ccc(/C(C)=N/O)cc2)nnc1-c1ccc(OC)cc1 | 63%
48 | CCn1c(SCC(=O)Nc2ccc(/C(C)=N/O)cc2)nnc1-c1ccc(OC)cc1 | 60%
49 | CCn1c(SCC(=O)Nc2ccc(/C(C)=N/O)cc2)nnc1-c1ccc(OC)c(OC)c1 | 66%
50 | COc1ccc(-c2nnc(SCC(=O)Nc3ccc(/C(C)=N/O)cc3)n2-c2ccccc2)cc1 | 57%

tested on: Rattus norvegicus; assay: Antiinflammatory activity in albino rat assessed as inhibition of carrageenan-induced paw edema at 0.28 mmol/kg, po administered 30 mins prior to carrageenan-challenge measured after 4 hrs relative to control; assay type: functional; conditions: not given; in short: as §2

Row | SMILES | inhibition in vivo at 280 µmol/kg
51 | C=CCn1c(SCC(=O)Nc2ccc(/C(C)=N/O)cc2)nnc1-c1ccccc1 | 73%
52 | C=CCn1c(SCC(=O)Nc2ccc(/C(C)=N/O)cc2)nnc1-c1ccc(OC)cc1 | 75%
53 | CCn1c(SCC(=O)Nc2ccc(/C(C)=N/O)cc2)nnc1-c1ccc(OC)cc1 | 73%
54 | CCn1c(SCC(=O)Nc2ccc(/C(C)=N/O)cc2)nnc1-c1ccc(OC)c(OC)c1 | 75%
55 | COc1ccc(-c2nnc(SCC(=O)Nc3ccc(/C(C)=N/O)cc3)n2-c2ccccc2)cc1 | 69%

tested on: Rattus norvegicus; assay: Antiinflammatory activity in albino rat assessed as inhibition of carrageenan-induced paw edema at 0.28 mmol/kg, po administered 30 mins prior to carrageenan-challenge measured after 5 hrs relative to control; assay type: functional; conditions: not given; in short: as §2

Row | SMILES | inhibition in vivo at 280 µmol/kg
56 | C=CCn1c(SCC(=O)Nc2ccc(/C(C)=N/O)cc2)nnc1-c1ccccc1 | 71%
57 | C=CCn1c(SCC(=O)Nc2ccc(/C(C)=N/O)cc2)nnc1-c1ccc(OC)cc1 | 72%
58 | CCn1c(SCC(=O)Nc2ccc(/C(C)=N/O)cc2)nnc1-c1ccc(OC)cc1 | 65%
59 | CCn1c(SCC(=O)Nc2ccc(/C(C)=N/O)cc2)nnc1-c1ccc(OC)c(OC)c1 | 73%
60 | COc1ccc(-c2nnc(SCC(=O)Nc3ccc(/C(C)=N/O)cc3)n2-c2ccccc2)cc1 | 58%

tested on: Rattus norvegicus; assay: Ulcerogenic activity in albino rat carrageenan-induced paw edema model assessed as ulcer index at 0.28 mmol/kg, po (reference value: 0.60 +/- 0.05); assay type: toxicity, organism-based; conditions: in vivo
In short: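 Rats given the compound orally at 0.28 mmol/kg, suspended in 0.5% aqueous CMC; vehicle-only control, n = 4 per group. Gastric ulcers graded by area: I (<1 mm²), II (1–3 mm²), III (>3 mm²). Ulcer index = 1×(level I count) + 2×(level II) + 3×(level III). Mean ± SEM, one-way ANOVA versus control.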

Row | SMILES | UI
61 | C=CCn1c(SCC(=O)Nc2ccc(/C(C)=N/O)cc2)nnc1-c1ccccc1 | 0.64
62 | C=CCn1c(SCC(=O)Nc2ccc(/C(C)=N/O)cc2)nnc1-c1ccc(OC)cc1 | 2.69
63 | CCn1c(SCC(=O)Nc2ccc(/C(C)=N/O)cc2)nnc1-c1ccc(OC)cc1 | 1.04
64 | CCn1c(SCC(=O)Nc2ccc(/C(C)=N/O)cc2)nnc1-c1ccc(OC)c(OC)c1 | 3.43
65 | COc1ccc(-c2nnc(SCC(=O)Nc3ccc(/C(C)=N/O)cc3)n2-c2ccccc2)cc1 | 1.61
